According to ChEMBL document CHEMBL1157616, “Identification of 2-anilino-9-methoxy-5,7-dihydro-6H-pyrimido[5,4-d][1]benzazepin-6-ones as dual PLK1/VEGF-R2 kinase inhibitor chemotypes by structure-based lead generation” (J Med Chem, 2010):
The source made the active and inactive calls.

Tests used:
[1] = molecular target: T1, Vascular endothelial growth factor receptor 2 (Homo sapiens, UniProt P35968); assay: Inhibition of VEGFR2 assessed as [33Pi] incorporation by microplate scintillation counting in presence of 1 uM ATP
T1 sequence (P35968 whole entry): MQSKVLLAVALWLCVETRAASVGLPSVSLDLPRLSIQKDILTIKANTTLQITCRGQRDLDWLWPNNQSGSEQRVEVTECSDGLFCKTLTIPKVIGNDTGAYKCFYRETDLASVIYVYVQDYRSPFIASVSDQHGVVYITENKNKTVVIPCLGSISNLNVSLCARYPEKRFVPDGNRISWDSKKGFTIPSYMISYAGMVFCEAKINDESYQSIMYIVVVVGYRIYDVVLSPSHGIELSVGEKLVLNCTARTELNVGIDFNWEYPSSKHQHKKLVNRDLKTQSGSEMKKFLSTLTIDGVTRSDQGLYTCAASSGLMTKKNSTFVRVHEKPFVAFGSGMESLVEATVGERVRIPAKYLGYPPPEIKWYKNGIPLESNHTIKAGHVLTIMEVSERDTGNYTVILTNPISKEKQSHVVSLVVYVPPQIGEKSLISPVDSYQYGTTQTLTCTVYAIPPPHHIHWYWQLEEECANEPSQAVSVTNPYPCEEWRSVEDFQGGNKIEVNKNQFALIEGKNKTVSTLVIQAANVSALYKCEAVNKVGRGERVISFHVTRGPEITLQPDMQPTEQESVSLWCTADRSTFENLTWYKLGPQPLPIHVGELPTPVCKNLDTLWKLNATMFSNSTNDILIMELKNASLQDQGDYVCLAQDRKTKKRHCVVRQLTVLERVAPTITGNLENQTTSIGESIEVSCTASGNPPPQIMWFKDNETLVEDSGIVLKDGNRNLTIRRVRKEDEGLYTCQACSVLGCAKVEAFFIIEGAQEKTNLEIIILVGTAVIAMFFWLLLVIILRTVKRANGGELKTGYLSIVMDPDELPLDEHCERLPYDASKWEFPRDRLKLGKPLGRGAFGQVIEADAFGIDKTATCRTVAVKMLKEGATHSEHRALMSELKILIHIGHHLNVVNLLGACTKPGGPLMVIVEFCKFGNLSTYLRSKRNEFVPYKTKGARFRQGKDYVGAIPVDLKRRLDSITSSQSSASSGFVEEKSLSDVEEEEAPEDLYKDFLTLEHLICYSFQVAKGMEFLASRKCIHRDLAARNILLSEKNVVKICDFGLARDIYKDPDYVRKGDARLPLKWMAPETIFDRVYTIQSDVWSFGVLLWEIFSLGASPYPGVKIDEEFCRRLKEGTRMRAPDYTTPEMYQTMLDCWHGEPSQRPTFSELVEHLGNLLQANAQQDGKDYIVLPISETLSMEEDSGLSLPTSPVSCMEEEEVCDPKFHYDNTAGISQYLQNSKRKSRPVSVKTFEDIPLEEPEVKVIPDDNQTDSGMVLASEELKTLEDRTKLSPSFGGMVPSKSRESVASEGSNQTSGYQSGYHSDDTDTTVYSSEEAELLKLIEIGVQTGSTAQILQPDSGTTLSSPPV
Method in brief: (§1)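 Substrates: Poly(Glu,Tyr)4:1 for VEGFR2; Poly(Glu,Tyr) or Poly(Ala,Glu,Lys,Tyr) for INS-R; RBER-CHKtide or casein for PLK1. Incubated 30 °C, 80 min, stopped with 2% H3PO4. Singlicate; activity referenced to no-enzyme and no-inhibitor controls.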

Insulin receptor [2] = molecular target: T2, Insulin receptor (Homo sapiens, UniProt P06213); assay: Inhibition of INSR assessed as [33Pi] incorporation by microplate scintillation counting in presence of 1 uM ATP; method in brief: as §1
T2 sequence (P06213 28-758 limits assumed): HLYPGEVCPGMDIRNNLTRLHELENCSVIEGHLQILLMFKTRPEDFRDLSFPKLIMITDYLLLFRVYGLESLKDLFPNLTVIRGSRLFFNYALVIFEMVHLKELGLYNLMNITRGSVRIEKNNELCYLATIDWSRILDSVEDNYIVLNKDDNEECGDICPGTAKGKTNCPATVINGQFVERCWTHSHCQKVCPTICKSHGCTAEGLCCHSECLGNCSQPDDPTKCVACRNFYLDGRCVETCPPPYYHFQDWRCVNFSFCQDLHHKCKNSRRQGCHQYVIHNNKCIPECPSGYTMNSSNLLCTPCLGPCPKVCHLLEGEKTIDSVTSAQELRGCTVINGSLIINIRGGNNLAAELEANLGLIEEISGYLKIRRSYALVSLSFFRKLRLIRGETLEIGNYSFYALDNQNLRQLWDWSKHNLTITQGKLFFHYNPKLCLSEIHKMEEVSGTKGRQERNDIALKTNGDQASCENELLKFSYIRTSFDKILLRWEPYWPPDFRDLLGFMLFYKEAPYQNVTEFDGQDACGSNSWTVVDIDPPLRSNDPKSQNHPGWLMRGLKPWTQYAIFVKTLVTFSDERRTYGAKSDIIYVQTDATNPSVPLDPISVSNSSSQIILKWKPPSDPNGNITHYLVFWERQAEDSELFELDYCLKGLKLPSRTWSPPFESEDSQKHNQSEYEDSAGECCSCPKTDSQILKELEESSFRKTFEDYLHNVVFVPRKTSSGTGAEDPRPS
T2 sequence (P06213 763-1382 limits assumed): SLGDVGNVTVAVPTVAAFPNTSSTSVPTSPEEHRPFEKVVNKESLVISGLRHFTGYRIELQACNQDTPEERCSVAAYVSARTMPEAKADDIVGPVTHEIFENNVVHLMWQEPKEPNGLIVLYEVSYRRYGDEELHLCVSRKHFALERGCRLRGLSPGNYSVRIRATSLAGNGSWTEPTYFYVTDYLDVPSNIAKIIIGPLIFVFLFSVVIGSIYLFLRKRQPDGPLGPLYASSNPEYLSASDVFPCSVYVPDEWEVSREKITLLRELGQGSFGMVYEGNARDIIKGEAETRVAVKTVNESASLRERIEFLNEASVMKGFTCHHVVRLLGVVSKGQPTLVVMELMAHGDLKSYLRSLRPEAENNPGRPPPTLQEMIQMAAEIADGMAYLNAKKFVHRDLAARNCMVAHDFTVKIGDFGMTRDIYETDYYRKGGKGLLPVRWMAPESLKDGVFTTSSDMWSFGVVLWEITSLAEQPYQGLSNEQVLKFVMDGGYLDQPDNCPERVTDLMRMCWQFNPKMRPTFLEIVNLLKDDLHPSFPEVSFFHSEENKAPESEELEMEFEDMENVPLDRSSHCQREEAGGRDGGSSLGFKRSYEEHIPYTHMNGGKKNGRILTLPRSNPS

NCI60 = assay: Antiproliferative activity against human NCI60 cells at 10 uM after 48 hrs by sulforhodamine B assay; assay type: functional, cell-based
Method in brief: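 NCI 60-cell-line prescreen with compound given once at 10 μM. Cells grown in RPMI 1640 with 5% FBS and 2 mM L-glutamine, plated 24 h before dosing, then exposed 48 h at 37 °C. Fixed with cold TCA, stained with SRB, absorbance read at 515 nm, and percent growth taken relative to time-zero and control wells.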

[3] = molecular target: T3, Serine/threonine-protein kinase PLK1 (Homo sapiens, UniProt P53350); assay: Inhibition of PLK1 assessed as [33Pi] incorporation by microplate scintillation counting in presence of 1 uM ATP
T3 sequence (P53350 whole entry): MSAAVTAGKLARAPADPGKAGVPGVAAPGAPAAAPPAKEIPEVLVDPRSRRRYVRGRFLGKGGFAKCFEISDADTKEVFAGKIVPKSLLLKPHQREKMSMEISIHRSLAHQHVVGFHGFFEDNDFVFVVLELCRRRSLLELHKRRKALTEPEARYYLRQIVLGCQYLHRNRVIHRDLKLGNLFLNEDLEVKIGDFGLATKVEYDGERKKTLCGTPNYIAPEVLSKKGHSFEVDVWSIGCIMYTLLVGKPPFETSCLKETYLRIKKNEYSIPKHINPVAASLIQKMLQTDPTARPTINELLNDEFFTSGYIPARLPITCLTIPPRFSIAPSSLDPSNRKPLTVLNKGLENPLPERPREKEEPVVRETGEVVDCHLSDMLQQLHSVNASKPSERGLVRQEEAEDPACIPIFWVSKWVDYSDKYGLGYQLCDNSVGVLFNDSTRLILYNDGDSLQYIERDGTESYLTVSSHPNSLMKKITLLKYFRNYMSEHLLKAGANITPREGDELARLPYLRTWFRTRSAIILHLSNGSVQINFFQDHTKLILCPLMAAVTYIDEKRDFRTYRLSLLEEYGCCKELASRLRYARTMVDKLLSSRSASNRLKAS

[4] = molecular target: T1, Vascular endothelial growth factor receptor 2; settings: HUE, 10 uM
[5] = molecular target: T1, Vascular endothelial growth factor receptor 2; assay: Inhibition of VEGFR2 assessed as [33Pi] incorporation at 10 uM by microplate scintillation counting in presence of 1 uM ATP; method in brief: as §1
[6] = molecular target: T3, Serine/threonine-protein kinase PLK1; assay: Inhibition of PLK1 assessed as [33Pi] incorporation at 10 uM by microplate scintillation counting in presence of 1 uM ATP; method in brief: as §1
Insulin receptor [7] = molecular target: T2, Insulin receptor; assay: Inhibition of INSR assessed as [33Pi] incorporation at 10 uM by microplate scintillation counting in presence of 1 uM ATP; method in brief: as §1
IGROV-1 = assay: Growth inhibition of human IGROV1 cells after 48 hrs by sulforhodamine B assay; assay type: functional; settings: IGROV-1, 48 h
Method in brief: (§2)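 NCI SRB assay with five drug concentrations, top concentration 100 μM, 48 h exposure at 37 °C in RPMI 1640/5% FBS. GI50 is the concentration giving [(Ti−Tz)/(C−Tz)]×100 = 50. Values are means of two independent runs on different dates, each run in duplicate.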

[8] = molecular target: T1, Vascular endothelial growth factor receptor 2; assay: Inhibition of VEGFR2 in HUE cells assessed as inhibition of VEGF-induced autophosphorylation treated for 90 mins before VEGF challenge by ELISA; assay type: cell-based
HUVEC = assay: Inhibition of angiogenesis in HUVEC assessed as inhibition of VEGF-induced sprout growth from cellular spheroids after 24 hrs; assay type: functional, cell-based; settings: Homo sapiens
Method in brief: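 Spheroids of 500 primary HUVEC formed overnight in hanging drops, then embedded in collagen gel. Compound added with VEGF-A at 25 ng/mL final, incubated 37 °C for 24 h, then fixed in 4% paraformaldehyde. Cumulative sprout length measured by image analysis; the mean of 10 random spheroids counts as one data point. IC50 from curve fitting.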

CAKI-1 = assay: Growth inhibition of human Caki1 cells after 48 hrs by sulforhodamine B assay; assay type: functional; settings: CAKI-1, 48 h; method in brief: as §2
UACC-257 = assay: Growth inhibition of human UACC257 cells after 48 hrs by sulforhodamine B assay; assay type: functional; settings: UACC-257, 48 h; method in brief: as §2

IC50 [1] | IC50 (Insulin receptor [2]) | IC50 [3] | inhibition [4] | inhibition [5] | inhibition [6] | inhibition (Insulin receptor [7]) | IC50 [8] | Compound | Activity (NCI60) | GI50 (IGROV-1) | IC50 (HUVEC) | GI50 (CAKI-1) | GI50 (UACC-257)
87 nM | > 100000 nM | 1400 nM | inactive |  |  |  |  | O=C1Cc2cnc(Nc3ccc(O)c(Cl)c3)nc2-c2cnccc2N1 | Active |  |  |  | 
 |  |  |  | < 30% | < 30% | < 30% |  | O=C1Cc2cnc3ncnn3c2-c2ccccc2N1 | Active |  |  |  | 
52 nM | > 100000 nM | 7300 nM |  |  |  |  | 290 nM | CCOc1ccc(Nc2ncc3c(n2)-c2ccc(OC)cc2NC(=O)C3)cc1 | Active | 230 nM | 1100 nM | 390 nM | 55000 nM
